Measurements of several laboratories.
Protocols differ between the studies behind these lines.
Target: Mitogen-activated protein kinase kinase kinase 6 (MAP3K6, Homo sapiens, UniProt O95382)
Sequence (O95382 1-1288, as in one of the studies): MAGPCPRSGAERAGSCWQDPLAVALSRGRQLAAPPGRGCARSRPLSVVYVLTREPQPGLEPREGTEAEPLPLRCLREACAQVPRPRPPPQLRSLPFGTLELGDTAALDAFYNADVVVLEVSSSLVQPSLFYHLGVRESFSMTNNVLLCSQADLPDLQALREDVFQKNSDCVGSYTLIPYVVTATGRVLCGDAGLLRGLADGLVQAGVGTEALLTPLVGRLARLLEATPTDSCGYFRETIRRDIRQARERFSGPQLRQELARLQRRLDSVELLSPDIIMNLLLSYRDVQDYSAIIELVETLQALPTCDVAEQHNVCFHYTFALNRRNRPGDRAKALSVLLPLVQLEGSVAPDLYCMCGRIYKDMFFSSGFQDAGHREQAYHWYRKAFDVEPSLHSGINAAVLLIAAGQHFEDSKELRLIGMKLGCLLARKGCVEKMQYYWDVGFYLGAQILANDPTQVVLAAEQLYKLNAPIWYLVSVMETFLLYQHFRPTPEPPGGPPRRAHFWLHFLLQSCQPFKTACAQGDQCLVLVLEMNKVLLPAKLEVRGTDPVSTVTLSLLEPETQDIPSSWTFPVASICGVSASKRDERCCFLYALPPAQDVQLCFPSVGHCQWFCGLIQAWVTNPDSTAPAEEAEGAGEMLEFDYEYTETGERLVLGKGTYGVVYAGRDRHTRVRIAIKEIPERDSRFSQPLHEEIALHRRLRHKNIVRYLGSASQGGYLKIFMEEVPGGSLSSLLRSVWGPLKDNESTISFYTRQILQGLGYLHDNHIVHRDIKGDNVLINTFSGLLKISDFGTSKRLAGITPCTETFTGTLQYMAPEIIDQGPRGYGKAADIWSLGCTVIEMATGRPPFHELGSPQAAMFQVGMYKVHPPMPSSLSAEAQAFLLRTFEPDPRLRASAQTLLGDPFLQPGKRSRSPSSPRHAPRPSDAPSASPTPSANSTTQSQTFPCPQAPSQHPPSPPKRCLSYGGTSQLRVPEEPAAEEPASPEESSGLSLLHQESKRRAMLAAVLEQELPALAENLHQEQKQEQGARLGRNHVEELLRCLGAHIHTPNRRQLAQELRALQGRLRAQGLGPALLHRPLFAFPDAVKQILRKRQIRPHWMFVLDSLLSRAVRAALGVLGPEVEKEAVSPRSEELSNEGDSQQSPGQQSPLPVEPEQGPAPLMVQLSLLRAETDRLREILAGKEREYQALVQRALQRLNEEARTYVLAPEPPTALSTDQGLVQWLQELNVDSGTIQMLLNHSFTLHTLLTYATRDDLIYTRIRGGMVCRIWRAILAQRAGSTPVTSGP

| SMILES | read-out | technique | concentration | remaining binding [%] |
| --- | --- | --- | --- | --- |
| FC(F)(F)Oc1cccc(-c2cnc3ccc(-c4ccncc4)nn23)c1 | cell-free assay | competition with immobilised ligand | 5 µM | 96 |
| CO[C@@H](C)c1c(Nc2ccc([C@@H](N(C)C(=O)C3CCS(=O)(=O)CC3)C(F)(F)F)cc2)cnc2cc(Cl)nn12 | cell-free assay | competition with immobilised ligand | 1 µM | 100 |
| O=C(c1ccc(Nc2nccc(-c3cc4ccccc4s3)n2)cc1)N1CCC(N2CCCC2)CC1 | binding | competition with immobilised ligand | 1 µM | 91 |
| O=C(NCC1CCOCC1)c1n[nH]cc1NC(=O)c1c(F)cccc1F | binding | competition with immobilised ligand | 1 µM | 77 |
| C[C@H]1CCN(c2nccc(-c3cnn4ncccc34)n2)C1 | binding |  | 1 µM | 57 |
| COc1ncc2cc3ccccc3nc2c1C#N | cell-free assay | competition with immobilised ligand | 5 µM | 100 |
| CN([C@@H]1CCc2c(CC(=O)O)c3ccccc3n2C1)S(=O)(=O)c1ccc(F)cc1 | cell-free assay | competition with immobilised ligand | 1 µM | 80 |
| C[C@@H](c1ccc(-n2cnc3c(N)ncnc32)cc1)N1CCc2nn(C)c(Cc3ccccc3)c2C1=O | binding | competition with immobilised ligand | 0.1 µM | 67 |
| O=C(c1ccc(Nc2ncc(Cl)c(-c3cc4ccccc4s3)n2)cc1)N1CCC(N2CCCC2)CC1 | binding | competition with immobilised ligand | 1 µM | 80 |
| CS(=O)(=O)N1CCCC(NC(=O)[C@H](CCC2CCCCC2)NC(=O)c2ccc(CNC(=O)c3cnc4ccccn34)cc2)C1 (stereo partly shown) | cell-free assay | competition with immobilised ligand | 0.1 µM | 100 |
| CN(C)c1ncc(F)c(-c2cnn3ncccc23)n1 | binding |  | 1 µM | 97 |
| CNC(=O)Nc1ccc2c(c1)CC[C@@]21OC(=O)N(CC(=O)N(Cc2ccc(F)cc2)[C@@H](C)C(F)(F)F)C1=O | cell-free assay | competition with immobilised ligand | 1 µM | 86 |
| C=CC(=O)N1CCC(C(=O)NCC(=O)N2CCN(c3nc(-c4cnc(N)nc4C(F)F)nc(N4CCOCC4)n3)CC2)CC1 | binding | competition with immobilised ligand | 1 µM | 100 |
| Cc1cc(C)c(-n2ccn3nc(-c4cccnc4)cc23)cc1NC(=O)c1cc(C#N)cc(S(F)(F)(F)(F)F)c1 | cell-free assay | competition with immobilised ligand | 0.1 µM | 100 |
| N[C@H]1CCN(c2nccc(-c3cnn4ncccc34)n2)C1 | binding |  | 1 µM | 82 |
| COc1ccc2cc(OCC3(C(=O)O)CN(C(=O)c4ccc(F)cc4)C3)ccc2c1 | cell-free assay | competition with immobilised ligand | 1 µM | 95 |
| Cc1cnn2ncc(-c3ccnc(N(C)C)n3)c2c1 | binding |  | 1 µM | 81 |
| COc1cnc(Nc2cccc(S(N)(=O)=O)c2)nc1N1CCN(c2ccccc2)C(=O)C1 | binding | competition with immobilised ligand | 1 µM | 84 |
| CN(CCCC(F)(F)F)c1nccc(-c2cnn3ncccc23)n1 | binding |  | 1 µM | 100 |
| CNCc1ccccc1-c1csc([C@H](C)Nc2nc(C)nc3cc(OC)c(OC)cc23)c1 | cell-free assay | competition with immobilised ligand | 1 µM | 100 |
| CC1CCCN1c1nccc(-c2cnn3ncccc23)n1 (stereo not shown) | binding |  | 1 µM | 100 |
| Cc1cnc(Nc2ccc(C(=O)N3CCC(N4CCCC4)CC3)cc2)nc1-c1cc2ccccc2s1 | binding | competition with immobilised ligand | 1 µM | 100 |
